Entries after “also recorded” stand apart in the source; their conditions may differ.
System: Japanese patients with solid tumors
Test: Phase I dose-escalation study: safety, tolerability, DLT and MTD
Type: in vivo, human
Conditions: for Dose-limiting toxicities (DLTs): cycle 1
Outline: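 Oral test compound (tosylate salt) was given QD on days 1–21 of 28-day cycles in cohorts of 3–6 patients at 60, 90 or 120 mg. Escalation used a modified continual reassessment method (Bayesian logistic regression, escalation with overdose control). DLT window was cycle 1 (28 days). AEs were coded with MedDRA 18.0 and graded by CTCAE v4.0 (Japanese). Analysis covered patients receiving ≥1 dose.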

[1] = Cohort 1 60 mg/d (n = 3), All grades
[2] = Cohort 1 60 mg/d (n = 3), Grade ≥ 3
[3] = Cohort 2 90 mg/d (n = 11), All grades
[4] = Cohort 2 90 mg/d (n = 11), Grade ≥ 3
[5] = Cohort 3 120 mg/d (n = 4), All grades

## CC1(C)CCC2(CC1)N[C@@H](C(=O)N[C@@H]1CC[C@@H](C(N)=O)OC1)[C@H](c1ccnc(Cl)c1F)[C@]21C(=O)Nc2cc(Cl)ccc21 [milademetan, Milademetan]
60 mg/day
  Dose interruptions: 2 n
90 mg/day
  Dose interruptions: 5 n
120 mg/day
  Dose interruptions: 3 n
120 mg/day cohort
  Dose-limiting toxicities (DLTs): three events of platelet count decreased and one nausea; also recorded: Four DLTs were observed in four patients
60-mg and 90-mg cohorts
  Dose-limiting toxicities (DLTs): No DLTs occurred
[1]
  TEAE: Alanine aminotransferase increased: 1 (33.3) n (%)
  TEAE: Anemia: 0 (0.0) n (%)
  TEAE: Aspartate aminotransferase increased: 0 (0.0) n (%)
  TEAE: Constipation: 2 (66.7) n (%)
  TEAE: Decreased appetite: 2 (66.7) n (%)
  TEAE: Diarrhea: 0 (0.0) n (%)
  TEAE: Disease progression: 0 (0.0) n (%)
  TEAE: Fatigue: 2 (66.7) n (%)
  TEAE: Hypoalbuminemia: 1 (33.3) n (%)
  TEAE: Hyponatremia: 0 (0.0) n (%)
  TEAE: Hypophosphataemic rickets: 0 (0.0) n (%)
  TEAE: Jaundice cholestatic: 0 (0.0) n (%)
  TEAE: Lymphangiosis carcinomatosa: 1 (33.3) n (%)
  TEAE: Lymphocyte count decreased: 1 (33.3) n (%)
  TEAE: Nausea: 3 (100.0) n (%)
  TEAE: Neutrophil count decreased: 0 (0.0) n (%)
  TEAE: Platelet count decreased: 0 (0.0) n (%)
  TEAE: Pyrexia: 0 (0.0) n (%)
  TEAE: Sepsis: 0 (0.0) n (%)
  TEAE: Urinary tract infection: 0 (0.0) n (%)
  TEAE: Vomiting: 0 (0.0) n (%)
  TEAE: White blood cell count decreased: 1 (33.3) n (%)
[2]
  TEAE: Alanine aminotransferase increased: 0 (0.0) n (%)
  TEAE: Anemia: 0 (0.0) n (%)
  TEAE: Aspartate aminotransferase increased: 0 (0.0) n (%)
  TEAE: Constipation: 0 (0.0) n (%)
  TEAE: Decreased appetite: 0 (0.0) n (%)
  TEAE: Diarrhea: 0 (0.0) n (%)
  TEAE: Disease progression: 0 (0.0) n (%)
  TEAE: Fatigue: 0 (0.0) n (%)
  TEAE: Hypoalbuminemia: 0 (0.0) n (%)
  TEAE: Hyponatremia: 0 (0.0) n (%)
  TEAE: Hypophosphataemic rickets: 0 (0.0) n (%)
  TEAE: Jaundice cholestatic: 0 (0.0) n (%)
  TEAE: Lymphangiosis carcinomatosa: 1 (33.3) n (%)
  TEAE: Lymphocyte count decreased: 0 (0.0) n (%)
  TEAE: Nausea: 0 (0.0) n (%)
  TEAE: Neutrophil count decreased: 0 (0.0) n (%)
  TEAE: Platelet count decreased: 0 (0.0) n (%)
  TEAE: Pyrexia: 0 (0.0) n (%)
  TEAE: Sepsis: 0 (0.0) n (%)
  TEAE: Urinary tract infection: 0 (0.0) n (%)
  TEAE: Vomiting: 0 (0.0) n (%)
  TEAE: White blood cell count decreased: 0 (0.0) n (%)
[3]
  TEAE: Alanine aminotransferase increased: 1 (9.1) n (%)
  TEAE: Anemia: 7 (63.6) n (%)
  TEAE: Aspartate aminotransferase increased: 2 (18.2) n (%)
  TEAE: Constipation: 2 (18.2) n (%)
  TEAE: Decreased appetite: 6 (54.5) n (%)
  TEAE: Diarrhea: 3 (27.3) n (%)
  TEAE: Disease progression: 0 (0.0) n (%)
  TEAE: Fatigue: 6 (54.5) n (%)
  TEAE: Hypoalbuminemia: 6 (54.5) n (%)
  TEAE: Hyponatremia: 3 (27.3) n (%)
  TEAE: Hypophosphataemic rickets: 1 (9.1) n (%)
  TEAE: Jaundice cholestatic: 1 (9.1) n (%)
  TEAE: Lymphangiosis carcinomatosa: 0 (0.0) n (%)
  TEAE: Lymphocyte count decreased: 1 (9.1) n (%)
  TEAE: Nausea: 7 (63.6) n (%)
  TEAE: Neutrophil count decreased: 3 (27.3) n (%)
  TEAE: Platelet count decreased: 8 (72.7) n (%)
  TEAE: Pyrexia: 3 (27.3) n (%)
  TEAE: Sepsis: 0 (0.0) n (%)
  TEAE: Urinary tract infection: 1 (9.1) n (%)
  TEAE: Vomiting: 3 (27.3) n (%)
  TEAE: White blood cell count decreased: 6 (54.5) n (%)
[4]
  TEAE: Alanine aminotransferase increased: 1 (9.1) n (%)
  TEAE: Anemia: 3 (27.3) n (%)
  TEAE: Aspartate aminotransferase increased: 0 (0.0) n (%)
  TEAE: Constipation: 0 (0.0) n (%)
  TEAE: Decreased appetite: 0 (0.0) n (%)
  TEAE: Diarrhea: 0 (0.0) n (%)
  TEAE: Disease progression: 0 (0.0) n (%)
  TEAE: Fatigue: 0 (0.0) n (%)
  TEAE: Hypoalbuminemia: 0 (0.0) n (%)
  TEAE: Hyponatremia: 1 (9.1) n (%)
  TEAE: Hypophosphataemic rickets: 1 (9.1) n (%)
  TEAE: Jaundice cholestatic: 1 (9.1) n (%)
  TEAE: Lymphangiosis carcinomatosa: 0 (0.0) n (%)
  TEAE: Lymphocyte count decreased: 0 (0.0) n (%)
  TEAE: Nausea: 0 (0.0) n (%)
  TEAE: Neutrophil count decreased: 0 (0.0) n (%)
  TEAE: Platelet count decreased: 1 (9.1) n (%)
  TEAE: Pyrexia: 0 (0.0) n (%)
  TEAE: Sepsis: 0 (0.0) n (%)
  TEAE: Urinary tract infection: 1 (9.1) n (%)
  TEAE: Vomiting: 0 (0.0) n (%)
  TEAE: White blood cell count decreased: 0 (0.0) n (%)
[5]
  TEAE: Alanine aminotransferase increased: 2 (50.0) n (%)
  TEAE: Anemia: 2 (50.0) n (%)
  TEAE: Aspartate aminotransferase increased: 2 (50.0) n (%)
  TEAE: Constipation: 1 (25.0) n (%)
  TEAE: Decreased appetite: 3 (75.0) n (%)
  TEAE: Diarrhea: 2 (50.0) n (%)
  TEAE: Disease progression: 1 (25.0) n (%)
  TEAE: Fatigue: 1 (25.0) n (%)
  TEAE: Hypoalbuminemia: 1 (25.0) n (%)
  TEAE: Hyponatremia: 2 (50.0) n (%)
